MIC80 data for four compounds are collected here from ChEMBL document CHEMBL1158372, “Design, synthesis, and biological evaluation of novel triazole derivatives as inhibitors of cytochrome P450 14alpha-demethylase” (2009).

As a reminder, the MIC80 is the lowest concentration that inhibits either 80% of growth or 80% of the strains tested, depending on the study. The low end stands for greater potency, the high end for weaker potency.

Common to all, as to type: functional
In one test the test system is Aspergillus fumigatus. As to the kind of experiment: Antifungal activity against Aspergillus fumigatus by micro-broth dilution method. The procedure, abridged:
(§1)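 Broth microdilution in 96-well plates following the NCCLS method. DMSO solutions of test agents were serially diluted in growth medium, inoculated, and incubated at 35 °C. MIC80 is the first well showing roughly 80% growth reduction versus the drug-free control. C. albicans ATCC76615 and Cry. neoformans ATCC32609 served as quality-control strains. Each test was done three times; the mean of replicates is reported.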

The subject of the next test is Cryptococcus neoformans. As to the kind of experiment: Antifungal activity against Cryptococcus neoformans ATCC 32609 after 72 hrs by micro-broth dilution method. The conditions noted are these: ATCC 32609, 72 h. The procedure, abridged: (§2)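 NCCLS (M27-A2) broth microdilution in 96-well format. Compounds in DMSO, serially diluted in growth medium, inoculated, incubated at 35 °C, and read at 24 h (C. albicans ATCC76615) or 72 h (Cry. neoformans ATCC32609). MIC80 is the first well with about 80% less growth than the drug-free well. Three independent runs per agent; the mean of replicates is reported.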
In general terms: In broth dilution the organism is exposed to a series of concentrations in liquid medium.

In a further test the test system is Nannizzia gypsea. As to the kind of experiment: Antifungal activity against Microsporum gypseum by micro-broth dilution method. The procedure, abridged:
as §1

The next test deals with Pichia kudriavzevii. The test is described as follows: Antifungal activity against Candida krusei by micro-broth dilution method. A digest of the protocol:
as §1

The test system of another test is Candida albicans. As to the kind of experiment: Antifungal activity against Candida albicans ATCC 76615 after 24 hrs by micro-broth dilution method. The conditions noted are these: ATCC 76615, 24 h. A digest of the protocol:
as §2

The subject of another test is Trichophyton rubrum. As to the kind of experiment: Antifungal activity against Trichophyton rubrum by micro-broth dilution method. The procedure, abridged: as §1
The test system of a further test is Candida tropicalis. As to the kind of experiment: Antifungal activity against Candida tropicalis by micro-broth dilution method. A digest of the protocol:
as §1

Another test concerns Candida parapsilosis. As to the kind of experiment: Antifungal activity against Candida parapsilosis by micro-broth dilution method. Particulars: Lodderomyces parapsilosis. The procedure, abridged: as §1

Values after ≈ are worked out from the molar mass of the structure shown.

Consider `C=CCN(Cc1ccc(C)cc1)CC(O)(Cn1cncn1)c1ccc(F)cc1F` (configuration not stated), for which the MIC80 in the test with Aspergillus fumigatus is above 64 µg/mL; against Cryptococcus neoformans, 0.0625 µg/mL (≈ 0.157 µM); against Nannizzia gypsea, 0.0156 µg/mL (≈ 0.0392 µM); against Pichia kudriavzevii, 0.0625 µg/mL (≈ 0.157 µM); in the test on Candida albicans it was 0.0156 µg/mL (≈ 0.0392 µM); in the test on Trichophyton rubrum, 1 µg/mL (≈ 2.51 µM). For the same compound, the MIC80 in the test on Candida tropicalis and in the test on Candida parapsilosis was 0.25 µg/mL (≈ 0.627 µM) in each case.
On to `C=CCN(Cc1ccc(C(=O)OC(C)C)cc1)CC(O)(Cn1cncn1)c1ccc(F)cc1F` (configuration not stated), for which the MIC80 against Aspergillus fumigatus is above 64 µg/mL; with Cryptococcus neoformans it was 1 µg/mL (≈ 2.13 µM); in the test on Nannizzia gypsea, 0.0156 µg/mL (≈ 0.0332 µM); in the test on Pichia kudriavzevii it was 0.25 µg/mL (≈ 0.531 µM); with Candida albicans, 0.25 µg/mL (≈ 0.531 µM); with Trichophyton rubrum, 1 µg/mL (≈ 2.13 µM). In addition, the MIC80 against Candida tropicalis and with Candida parapsilosis was 1 µg/mL (≈ 2.13 µM) in each case.
For the compound `CC(=O)N1CCN(c2ccc(OCC3COC(Cn4ccnc4)(c4ccc(Cl)cc4Cl)O3)cc2)CC1` (configuration not stated) [KETOCONAZOLE], the MIC80 is 1 µg/mL (≈ 1.88 µM) against Aspergillus fumigatus; 0.0625 µg/mL (≈ 0.118 µM) in the test with Cryptococcus neoformans; 0.0156 µg/mL (≈ 0.0294 µM) against Nannizzia gypsea; 0.25 µg/mL (≈ 0.47 µM) in the test with Pichia kudriavzevii; 0.0156 µg/mL (≈ 0.0294 µM) against Candida albicans; 0.0625 µg/mL (≈ 0.118 µM) against Trichophyton rubrum. The MIC80 against Candida tropicalis and with Candida parapsilosis was 0.0625 µg/mL (≈ 0.118 µM) throughout.
For the compound `CN(C/C=C/C#CC(C)(C)C)Cc1cccc2ccccc12` [TERBINAFINE], the MIC80 with Aspergillus fumigatus came out at 0.0625 µg/mL (≈ 0.214 µM); in the test on Cryptococcus neoformans, 1 µg/mL (≈ 3.43 µM); against Nannizzia gypsea, 4 µg/mL (≈ 13.7 µM); with Pichia kudriavzevii, 16 µg/mL (≈ 54.9 µM); against Candida albicans it was 4 µg/mL (≈ 13.7 µM); in the test with Trichophyton rubrum, 0.0625 µg/mL (≈ 0.214 µM). Moreover, the values for the MIC80 against Candida tropicalis and against Candida parapsilosis were 0.0625 µg/mL (≈ 0.214 µM) and 0.25 µg/mL (≈ 0.858 µM), respectively.
